Assay results reported in publication PMC4495401 (Genes & Development, 2015).
Where a chain is given by its changes, count along the chain named. Entries after “also recorded” stand apart in the source; their conditions may differ.

Experiments:
p53-AMC peptide = test: ITC, resveratrol to p53-AMC peptide; type: binding; conditions: 25°C
SIRT1 R446A mutant = target: T1, SIRT1 R446A mutant (Homo sapiens, UniProt Q96EB6, C253S/C268S/C501S/C502S/DEL513-640/R446A); test: Enzyme-coupled deacetylation assay, SIRT1 R446A; type: biochemical; conditions: p53-AMC 100 μM, 0.2 mM resveratrol, PBS pH 7.4, 37°C
T1 sequence (Q96EB6 with tags, fused parts or gaps C253S/C268S/R446A/C501S/C502S/DEL513-640 limits assumed): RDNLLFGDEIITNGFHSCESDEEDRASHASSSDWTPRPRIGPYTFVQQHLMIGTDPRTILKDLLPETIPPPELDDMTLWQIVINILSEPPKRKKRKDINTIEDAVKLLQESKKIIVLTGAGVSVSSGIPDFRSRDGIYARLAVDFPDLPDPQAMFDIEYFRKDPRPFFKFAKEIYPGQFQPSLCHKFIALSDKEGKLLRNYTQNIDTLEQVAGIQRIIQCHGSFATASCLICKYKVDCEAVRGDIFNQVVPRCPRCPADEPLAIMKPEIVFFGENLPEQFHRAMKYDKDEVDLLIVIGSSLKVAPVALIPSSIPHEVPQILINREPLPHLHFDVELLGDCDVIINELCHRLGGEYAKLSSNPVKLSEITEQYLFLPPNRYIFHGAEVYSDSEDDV
Summary of the method: (§1)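 Mutants are made in the SIRT1-143CS background. Continuous coupled assay in PBS pH 7.4: 2 mM NAD, 100 μM p53-AMC, ±0.2 mM resveratrol, 0.2 mM NADH, 3.3 mM α-ketoglutarate, 1 μM PncA, 3 U glutamate dehydrogenase, 1 mM DTT, 2% DMSO. Pre-equilibrated 5–10 min at 37°C without NAD, then started with NAD. A340 followed 15 min, minus no-NAD background. Rate taken from the linear portion, three repeats.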

SIRT3 = conditions: fluorogenic Fluor-de-Lys (FdL) peptide substrate; ref Gertz et al. 2012; cited from earlier work
SIRT1-143 = test: Enzyme-coupled deacetylation assay, SIRT1-143; type: biochemical, human; conditions: p53-AMC substrate, 0.5 mM resveratrol (Fig. 1B)
Summary of the method: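 Purified tag-free SIRT1 fragments (his-sumo tag removed after Ni-IDA, then size exclusion) in the continuous nicotinamidase/glutamate dehydrogenase-coupled assay. NADH oxidation was read at 340 nm using an extinction coefficient of 6.22 mM−1 cm−1. Reactions at 37°C in PBS pH 7.4, started with NAD, with and without resveratrol. Background from no-NAD controls was subtracted.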

SIRT1 E230A mutant = target: T2, SIRT1 E230A mutant (Homo sapiens, UniProt Q96EB6, C253S/C268S/C501S/C502S/DEL513-640/E230A); test: Enzyme-coupled deacetylation assay, SIRT1 E230A; type: biochemical; conditions: p53-AMC 100 μM, 0.2 mM resveratrol, PBS pH 7.4, 37°C
T2 sequence (Q96EB6 with tags, fused parts or gaps E230A/C253S/C268S/C501S/C502S/DEL513-640 limits assumed): T1 sequence (Q96EB6 with tags, fused parts or gaps C253S/C268S/R446A/C501S/C502S/DEL513-640 limits assumed) with E88A, A304R
Summary of the method: as §1

SIRT1-143CS = target: T3, SIRT1-143CS (Homo sapiens, UniProt Q96EB6, C253S/C268S/C501S/C502S/DEL513-640); type: biochemical; conditions: 0.2 mM resveratrol, PBS pH 7.4, 37°C
T3 sequence (Q96EB6 with tags, fused parts or gaps C253S/C268S/C501S/C502S/DEL513-640 limits assumed): T1 sequence (Q96EB6 with tags, fused parts or gaps C253S/C268S/R446A/C501S/C502S/DEL513-640 limits assumed) with A304R

[1] = target: T4, SIRT1-143CS (C253S, C268S, C501S, C502S) (Homo sapiens, UniProt Q96EB6, C253S/C268S/C501S/C502S/DEL513-640); test: ITC peptide binding, SIRT1-143CS; conditions: 25°C, 0.5 mM resveratrol
T4 sequence (Q96EB6 with tags, fused parts or gaps C253S/C268S/C501S/C502S/DEL513-640 limits assumed): T1 sequence (Q96EB6 with tags, fused parts or gaps C253S/C268S/R446A/C501S/C502S/DEL513-640 limits assumed) with A304R
Summary of the method: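 p53-AMC peptide ([acR]HK[Kac]-AMC) at 1.5 mM was titrated into 0.1 mM SIRT1 protein at 25°C with 600 rpm stirring. The run used 20 injections, a 0.5 μL first drop that was not used, 2 μL drops thereafter and 2 min intervals. Titrant and protein were both in 20 mM HEPES pH 7.5, 150 mM NaCl, 10% glycerol, with or without 0.5 mM resveratrol. Buffer-only titrant heat was subtracted, and KD came from a one-site fit.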

SIRT1 E230K mutant = target: T5, SIRT1 E230K mutant (Homo sapiens, UniProt Q96EB6, C253S/C268S/C501S/C502S/DEL513-640/E230K); test: Enzyme-coupled deacetylation assay, SIRT1 E230K; type: biochemical; conditions: p53-AMC 100 μM, 0.2 mM resveratrol, PBS pH 7.4, 37°C
T5 sequence (Q96EB6 with tags, fused parts or gaps E230K/C253S/C268S/C501S/C502S/DEL513-640 limits assumed): T1 sequence (Q96EB6 with tags, fused parts or gaps C253S/C268S/R446A/C501S/C502S/DEL513-640 limits assumed) with E88K, A304R
Summary of the method: as §1

[2] = tested on: fluorophore-attached p53 peptides; conditions: ref Borra et al. 2005; Pacholec et al. 2010; cited from earlier work
SIRT1 Q222A/N226A mutant = target: T6, SIRT1 Q222A/N226A mutant (Homo sapiens, UniProt Q96EB6, C253S/C268S/C501S/C502S/DEL513-640/N226A/Q222A); test: Enzyme-coupled deacetylation assay, SIRT1 Q222A/N226A; type: biochemical; conditions: p53-AMC 100 μM, 0.2 mM resveratrol, PBS pH 7.4, 37°C
T6 sequence (Q96EB6 with tags, fused parts or gaps Q222A/N226A/C253S/C268S/C501S/C502S/DEL513-640 limits assumed): T1 sequence (Q96EB6 with tags, fused parts or gaps C253S/C268S/R446A/C501S/C502S/DEL513-640 limits assumed) with Q80A, N84A, A304R
Summary of the method: as §1

SIRT5 = conditions: fluorogenic Fluor-de-Lys (FdL) peptide substrate; ref Gertz et al. 2012; cited from earlier work
[3] = target: SIRT1 NTD (isolated protein domain); test: ITC, resveratrol to isolated SIRT1 NTD; type: binding, human; conditions: 25°C

Oc1ccc(/C=C/c2cc(O)cc(O)c2)cc1 [resveratrol]
binding affinity between resveratrol and the p53-AMC peptide (p53-AMC peptide): too weak to be reliably quantitated | level of resveratrol stimulation (SIRT1 R446A mutant): level of resveratrol stimulation similar to that of the E230K mutant | effect on SIRT3 activity (SIRT3): inhibit SIRT3 | stimulation of deacetylase activity by resveratrol (SIRT1-143): stimulated by resveratrol in a manner similar to that of the full-length protein | stimulatory effect of resveratrol (SIRT1 E230A mutant): significantly reduced the stimulatory effect of resveratrol | effect of resveratrol on Km for the p53-AMC peptide (SIRT1-143CS): significantly lowered the Km value for the p53-AMC peptide; also recorded: lowered the Km value of the fluorogenic peptide | effect of resveratrol on Km for PGC-1α and FOXO3a peptides (SIRT1-143CS; native peptides without fluorophore): less pronounced | effect of resveratrol on binding between SIRT1 and the p53-AMC peptide [1]: increased the binding between SIRT1 and the p53-AMC peptide | stimulatory effect of resveratrol (SIRT1 E230K mutant): significantly reduced the stimulatory effect of resveratrol | interaction with fluorophore-attached p53 peptides [2]: weakly | response to the addition of resveratrol (SIRT1 Q222A/N226A mutant): conspicuous level of reduction in response to the addition of resveratrol | effect on SIRT5 activity (SIRT5): stimulate the activity of SIRT5 | binding affinity between resveratrol and the SIRT1 NTD [3]: too weak to be reliably quantitated
